From ChEMBL document CHEMBL4814060, “Design, synthesis and biological evaluation of novel pleuromutilin derivatives as potent anti-MRSA agents targeting the 50S ribosome” (Bioorg Med Chem, 2021)
Values after ≈ are worked out from the molar mass of the structure shown.

How the values were obtained:
Staphylococcus aureus [1] = test: Antibacterial activity against methicillin-resistant Staphylococcus aureus ATCC 43300 assessed as inhibition of visible growth incubated for 24 hrs by CLSI protocol based broth microdilution method; type: functional
Staphylococcus aureus [2] = test: Antibacterial activity against Staphylococcus aureus ATCC 29213 assessed as inhibition of visible growth incubated for 24 hrs by CLSI protocol based broth microdilution method; type: functional
Staphylococcus aureus [3] = test: Antibacterial activity against Staphylococcus aureus 144 assessed as inhibition of visible growth incubated for 24 hrs by CLSI protocol based broth microdilution method; type: functional
Staphylococcus aureus [4] = test: Antibacterial activity against Staphylococcus aureus AD3 assessed as inhibition of visible growth incubated for 24 hrs by CLSI protocol based broth microdilution method; type: functional
[5] = molecular target: T1, Bacterial 70S ribosome (Bacteria) (UniProt P0A7V0+P60723+P0AG67+P0A7R5+P0A7R9+P0A7S3+P0A7S9+P0AG59+P0ADZ4+P0A7T3+P0AG63+P0A7T7+P0A7U3+P0A7U7+P68679+P0A7V3+P0A7V8+P0A7W1+P02358+P02359+P0A7W7+P0A7X3+P0A7J3+P0A7J7+P0AA10+P0ADY3+P02413+P0ADY7+P0AG44+P0C018+P0A7K6+P0A7L0+P0A7L3+P0AG48+P61175+P0ADZ0+P60624+P68919+P0A7L8+P0A7M2+P0A7M6+P60422+P0AG51+P0A7N1+P0A7M9+P0A7N4+P0A7N9+P0A7P5+P0A7Q1+Q2EEQ2+P0A7Q6+P60438+P62399+P0AG55+P0A7K2); test: Binding affinity to Staphylococcus aureus ATCC 43300 50S ribosome assessed as dissociation rate constant by SPR analysis; type: subcellular
How it was run: (§1)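 The 50S subunit was purified from ATCC 43300 by sucrose cushion, a 7–30% sucrose gradient and PEG precipitation. Compounds at 100 µM in DMSO were photo-crosslinked onto the chip and printed four times each. Ribosome at 200–3200 nM in PBST (pH 7.4, 0.1% Tween 20) was run at 4 °C: association 600 s, then dissociation 360 s, both at 0.5 µL/s. Surface was regenerated with glycine-HCl pH 2.0.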

Staphylococcus aureus [6] = test: Antibacterial activity against methicillin-resistant Staphylococcus aureus ATCC 43300 assessed as reduction in bacterial growth at 4 times of MIC measured at 3 hrs by time kill assay; type: functional
How it was run: (§2)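 MRSA was grown in MH broth at 37 °C for 4.5 h and diluted to 1×10^6 CFU/mL. Compound was added at 1, 2, 4, 8, 16 or 32 × MIC; growth control had 0.9% saline only. Cultures were shaken at 37 °C and sampled at 0, 3, 6, 9 and 24 h. Samples were serially diluted in saline and plated on MH agar, with CFU counted after 24 h at 37 °C. Run in triplicate.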

Staphylococcus aureus [7] = test: Bactericidal activity against methicillin-resistant Staphylococcus aureus ATCC 43300 assessed as reduction in bacterial growth at 1 to 32 times of MIC measured upto 24 hrs by time kill assay; type: functional, organism-based; conditions: time hrs <=24, TDE = time-dependent effect; how it was run: as §2
[8] = molecular target: T1, Bacterial 70S ribosome (Bacteria); test: Binding affinity to Staphylococcus aureus ATCC 43300 50S ribosome assessed as association constant by SPR analysis; type: subcellular; how it was run: as §1
Staphylococcus aureus [9] = test: In vivo antibacterial activity against methicillin-resistant Staphylococcus aureus ATCC 43300 infected in ICR/Swiss mouse model of neutropenic thigh infection assessed as reduction in bacterial growth at 20 mg/kg, iv administered 2 hrs after infection and tissue collected after 24 hrs and measured after 24 hrs […]; type: functional
How it was run: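 Female ICR/Swiss mice, 6 weeks old, were made neutropenic with ip cyclophosphamide (150 mg/kg at day −4, 100 mg/kg at day −1). Each thigh received about 10^7 CFU/mL MRSA in 0.1 mL. At 2 h, mice got a single iv dose of 20 mg/kg or saline, with 3 mice (6 thighs) per group. At 24 h, thighs were homogenized in iced saline, diluted and plated on MH agar, and CFU counted after 24 h at 37 °C.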

Cytochrome P450 3A4 = Cytochrome P450 3A4 (Homo sapiens, UniProt P08684); test: Inhibition of CYP3A4 in human liver microsomes using testosterone as substrate incubated for 5 mins followed by NADPH addition and measured after 5 mins by LC/MS/MS analysis
How it was run: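 Final conditions: human liver microsomes 0.2 mg/mL, testosterone 20 μmol/L, 0.1 M Tris pH 7.4, inhibitor at 2.5–80 μM. Plates were preincubated 5 min at 37 °C, then started with NADPH (final 1 mmol/L) and run 5 min. Reaction was stopped with acetonitrile containing loratadine as internal standard, and the supernatant was analysed by LC-MS/MS. IC50 was determined.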

RAW264.7 = test: Cytotoxicity against mouse RAW264.7 cells assessed as reduction in cell viability at < 40 ug/ml incubated for 16 hrs by MTT assay; conditions: raw264.7, 16 h

Chain of Cytochrome P450 3A4 (P08684 whole entry): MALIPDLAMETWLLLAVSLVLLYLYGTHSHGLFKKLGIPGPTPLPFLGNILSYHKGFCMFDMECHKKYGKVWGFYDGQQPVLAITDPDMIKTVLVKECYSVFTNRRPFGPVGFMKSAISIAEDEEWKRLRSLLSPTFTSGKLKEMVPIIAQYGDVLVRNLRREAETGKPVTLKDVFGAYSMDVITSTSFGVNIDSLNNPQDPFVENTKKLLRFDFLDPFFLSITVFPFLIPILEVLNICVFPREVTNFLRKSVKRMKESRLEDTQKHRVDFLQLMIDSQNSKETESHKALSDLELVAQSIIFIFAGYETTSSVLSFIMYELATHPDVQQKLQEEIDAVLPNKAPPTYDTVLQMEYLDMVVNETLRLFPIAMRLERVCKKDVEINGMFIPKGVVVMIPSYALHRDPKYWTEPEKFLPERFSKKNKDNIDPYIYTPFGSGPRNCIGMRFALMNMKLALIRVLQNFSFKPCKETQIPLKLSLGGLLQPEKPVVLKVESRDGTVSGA

Structure (SMILES) | MIC (Staphylococcus aureus [1]) | MIC (Staphylococcus aureus [2]) | MIC (Staphylococcus aureus [3]) | MIC (Staphylococcus aureus [4]) | Kdiss [5] | Activity (Staphylococcus aureus [6]) | Activity (Staphylococcus aureus [7]) | Ka [8] | Activity (Staphylococcus aureus [9]) | IC50 (Cytochrome P450 3A4) | Activity (RAW264.7)
C=C[C@]1(C)C[C@@H](OC(=O)CSc2nc(N)n[nH]2)[C@]2(C)[C@H](C)CC[C@]3(CCC(=O)[C@H]32)[C@@H](C)[C@@H]1O | 1 µg/mL (≈ 2.1 µM) | 1 µg/mL (≈ 2.1 µM) | 2 µg/mL (≈ 4.2 µM) | 1 µg/mL (≈ 2.1 µM) | – | – | – | – | – | – | –
C=C[C@]1(C)C[C@@H](OC(=O)CSc2nc(N)n(C(=O)c3ccccc3)n2)[C@]2(C)[C@H](C)CC[C@]3(CCC(=O)[C@H]32)[C@@H](C)[C@@H]1O | 0.25 µg/mL (≈ 0.43 µM) | 1 µg/mL (≈ 1.72 µM) | 2 µg/mL (≈ 3.44 µM) | 1 µg/mL (≈ 1.72 µM) | 2.7 10^-4M | – | – | – | – | – | –
C=C[C@]1(C)C[C@@H](OC(=O)CSc2nc(N)n(C(=O)c3cccc(F)c3)n2)[C@]2(C)[C@H](C)CC[C@]3(CCC(=O)[C@H]32)[C@@H](C)[C@@H]1O | 0.25 µg/mL (≈ 0.418 µM) | 0.5 µg/mL (≈ 0.835 µM) | 1 µg/mL (≈ 1.67 µM) | 0.5 µg/mL (≈ 0.835 µM) | 2.21 10^-5M | -1.26 log10CFU/ml | Tde | 5.4 10^2/Ms | – | – | –
C=C[C@]1(C)C[C@@H](OC(=O)CSc2nc(N)n(C(=O)c3ccccc3Cl)n2)[C@]2(C)[C@H](C)CC[C@]3(CCC(=O)[C@H]32)[C@@H](C)[C@@H]1O | 0.5 µg/mL (≈ 0.813 µM) | 0.5 µg/mL (≈ 0.813 µM) | 1 µg/mL (≈ 1.63 µM) | 0.5 µg/mL (≈ 0.813 µM) | – | – | – | – | – | – | –
C=C[C@]1(C)C[C@@H](OC(=O)CSc2nc(N)n(C(=O)c3ccc(OC(F)(F)F)cc3)n2)[C@]2(C)[C@H](C)CC[C@]3(CCC(=O)[C@H]32)[C@@H](C)[C@@H]1O | 1 µg/mL (≈ 1.5 µM) | 2 µg/mL (≈ 3.01 µM) | 2 µg/mL (≈ 3.01 µM) | 1 µg/mL (≈ 1.5 µM) | – | – | – | – | – | – | –
C=C[C@]1(C)C[C@@H](OC(=O)CSc2nc(N)n(C(=O)c3ccccc3C)n2)[C@]2(C)[C@H](C)CC[C@]3(CCC(=O)[C@H]32)[C@@H](C)[C@@H]1O | 0.5 µg/mL (≈ 0.841 µM) | 1 µg/mL (≈ 1.68 µM) | 1 µg/mL (≈ 1.68 µM) | 1 µg/mL (≈ 1.68 µM) | – | – | – | – | – | – | –
C=C[C@]1(C)C[C@@H](OC(=O)CSc2nc(N)n(C(=O)c3ccc(C(F)(F)F)cc3)n2)[C@]2(C)[C@H](C)CC[C@]3(CCC(=O)[C@H]32)[C@@H](C)[C@@H]1O | 1 µg/mL (≈ 1.54 µM) | 1 µg/mL (≈ 1.54 µM) | 1 µg/mL (≈ 1.54 µM) | 1 µg/mL (≈ 1.54 µM) | – | – | – | – | – | – | –
C=C[C@]1(C)C[C@@H](OC(=O)CSc2nc(N)n(C(=O)c3ccc(C)cc3)n2)[C@]2(C)[C@H](C)CC[C@]3(CCC(=O)[C@H]32)[C@@H](C)[C@@H]1O | 0.125 µg/mL (≈ 0.21 µM) | 0.125 µg/mL (≈ 0.21 µM) | 0.125 µg/mL (≈ 0.21 µM) | 0.125 µg/mL (≈ 0.21 µM) | 2.2 10^-4M | -1.95 log10CFU/ml | Tde | 4.16 10^2/Ms | 1.89 log10CFU/g | 3.95 µM | Non-Toxic
C=C[C@]1(C)C[C@@H](OC(=O)CSc2nc(N)n(C(=O)c3cc(Cl)cc(Cl)c3)n2)[C@]2(C)[C@H](C)CC[C@]3(CCC(=O)[C@H]32)[C@@H](C)[C@@H]1O | 1 µg/mL (≈ 1.54 µM) | 1 µg/mL (≈ 1.54 µM) | 1 µg/mL (≈ 1.54 µM) | 0.5 µg/mL (≈ 0.77 µM) | – | – | – | – | – | – | –
C=C[C@]1(C)C[C@@H](OC(=O)CSc2nc(N)n(C(=O)c3c(F)c(F)c(F)c(F)c3F)n2)[C@]2(C)[C@H](C)CC[C@]3(CCC(=O)[C@H]32)[C@@H](C)[C@@H]1O | 1 µg/mL (≈ 1.49 µM) | 2 µg/mL (≈ 2.98 µM) | 2 µg/mL (≈ 2.98 µM) | 1 µg/mL (≈ 1.49 µM) | – | – | – | – | – | – | –
C=C[C@]1(C)C[C@@H](OC(=O)CSc2nc(N)n(C(=O)c3ccccc3C(F)(F)F)n2)[C@]2(C)[C@H](C)CC[C@]3(CCC(=O)[C@H]32)[C@@H](C)[C@@H]1O | 2 µg/mL (≈ 3.08 µM) | 4 µg/mL (≈ 6.17 µM) | 4 µg/mL (≈ 6.17 µM) | 4 µg/mL (≈ 6.17 µM) | – | – | – | – | – | – | –
